According to ChEMBL document CHEMBL1142744 (Bioorg Med Chem Lett, 2005):
pKi: −log10 of the molar value.

Legend:
[1] = target: Neuronal acetylcholine receptor; alpha4/beta4 (Rattus norvegicus, UniProt P09483+P12392); assay: In vitro binding affinity towards rat Nicotinic acetylcholine receptor alpha4-beta4 using 0.5 nM [3H]epibatidine; assay type: protein-complex assay
In short: (§1)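 Stably transfected cell lines, each expressing one rat nAChR subtype (α4β2 or α4β4), were used. Ki was derived from the radioligand Kd for each subtype.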

[2] = target: Neuronal acetylcholine receptor; alpha3/beta4 (Rattus norvegicus) (UniProt P04757+P12392); assay: Agonistic activity as [86Rb+] efflux from KXalpha-3-beta-4R2 cells expressing rat Nicotinic acetylcholine receptor at 100 uM; assay type: functional
In short: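 KXα3β4R2 cells stably expressing functional rat α3β4 receptors were used. Agonism was read as stimulated 86Rb+ efflux in the presence of compound at 100 µM.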

[3] = target: Neuronal acetylcholine receptor; alpha4/beta2 (Rattus norvegicus, UniProt P09483+P12390); assay: In vitro binding affinity towards rat Nicotinic acetylcholine receptor alpha4-beta2 using 0.5 nM [3H]epibatidine; assay type: protein-complex assay; in short: as §1
Sequence of Neuronal acetylcholine receptor; alpha4/beta2 (P09483 whole entry): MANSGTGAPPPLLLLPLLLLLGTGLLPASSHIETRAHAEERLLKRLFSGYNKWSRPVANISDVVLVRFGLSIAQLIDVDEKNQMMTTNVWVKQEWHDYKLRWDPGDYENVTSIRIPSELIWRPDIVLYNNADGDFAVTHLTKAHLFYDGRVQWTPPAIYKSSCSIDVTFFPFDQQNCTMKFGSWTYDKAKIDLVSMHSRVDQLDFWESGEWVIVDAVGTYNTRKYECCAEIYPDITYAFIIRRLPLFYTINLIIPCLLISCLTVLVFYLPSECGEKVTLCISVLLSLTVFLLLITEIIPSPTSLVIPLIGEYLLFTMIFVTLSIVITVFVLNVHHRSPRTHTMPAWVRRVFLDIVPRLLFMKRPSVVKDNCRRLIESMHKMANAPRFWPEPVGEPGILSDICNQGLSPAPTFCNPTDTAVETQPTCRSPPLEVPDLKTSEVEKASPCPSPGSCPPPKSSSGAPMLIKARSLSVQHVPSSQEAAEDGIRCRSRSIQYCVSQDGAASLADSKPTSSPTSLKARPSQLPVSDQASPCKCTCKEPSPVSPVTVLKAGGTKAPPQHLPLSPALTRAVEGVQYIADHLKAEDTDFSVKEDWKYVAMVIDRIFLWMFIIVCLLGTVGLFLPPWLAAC
Sequence of Neuronal acetylcholine receptor; alpha4/beta2 (P12390 whole entry): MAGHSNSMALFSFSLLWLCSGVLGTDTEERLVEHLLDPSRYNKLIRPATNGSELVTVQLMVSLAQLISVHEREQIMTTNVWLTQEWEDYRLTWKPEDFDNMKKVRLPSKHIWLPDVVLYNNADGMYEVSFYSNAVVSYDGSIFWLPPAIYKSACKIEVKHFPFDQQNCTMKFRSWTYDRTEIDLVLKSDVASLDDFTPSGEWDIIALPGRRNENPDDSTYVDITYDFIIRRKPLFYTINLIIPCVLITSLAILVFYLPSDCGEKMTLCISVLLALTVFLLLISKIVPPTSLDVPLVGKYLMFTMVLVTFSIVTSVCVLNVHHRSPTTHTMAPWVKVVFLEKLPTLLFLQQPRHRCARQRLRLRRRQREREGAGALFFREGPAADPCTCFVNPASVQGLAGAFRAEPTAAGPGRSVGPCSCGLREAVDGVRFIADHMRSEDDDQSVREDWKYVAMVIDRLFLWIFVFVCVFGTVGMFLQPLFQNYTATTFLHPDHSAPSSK

[4] = target: Neuronal acetylcholine receptor; alpha3/beta2 (Rattus norvegicus, UniProt P04757+P12390); assay: In vitro binding affinity towards rat Nicotinic acetylcholine receptor alpha3-beta2 using 0.5 nM [3H]epibatidine; assay type: protein-complex assay
Sequence of Neuronal acetylcholine receptor; alpha3/beta2 (P04757 whole entry): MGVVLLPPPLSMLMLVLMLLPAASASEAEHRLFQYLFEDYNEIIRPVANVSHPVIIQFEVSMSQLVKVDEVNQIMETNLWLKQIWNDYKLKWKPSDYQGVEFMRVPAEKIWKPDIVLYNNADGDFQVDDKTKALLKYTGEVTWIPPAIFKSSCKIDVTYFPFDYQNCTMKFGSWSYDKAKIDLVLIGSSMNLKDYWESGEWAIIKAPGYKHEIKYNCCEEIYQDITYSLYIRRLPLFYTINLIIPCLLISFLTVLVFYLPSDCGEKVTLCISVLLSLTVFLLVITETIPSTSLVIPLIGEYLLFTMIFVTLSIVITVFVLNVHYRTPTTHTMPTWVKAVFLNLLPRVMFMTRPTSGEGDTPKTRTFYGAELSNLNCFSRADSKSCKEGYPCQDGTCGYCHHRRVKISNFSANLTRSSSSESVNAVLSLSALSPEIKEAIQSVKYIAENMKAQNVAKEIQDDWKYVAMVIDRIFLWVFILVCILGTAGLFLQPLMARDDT
Sequence of Neuronal acetylcholine receptor; alpha3/beta2 (P12390 whole entry): as the sequence (P12390 whole entry) above

[5] = target: Neuronal acetylcholine receptor; alpha3/beta4 (Rattus norvegicus, UniProt P04757+P12392); assay: In vitro binding affinity towards rat Nicotinic acetylcholine receptor alpha3-beta4 using 0.5 nM [3H]epibatidine; assay type: protein-complex assay
Sequence of Neuronal acetylcholine receptor; alpha3/beta4 (P04757 whole entry): as the sequence (P04757 whole entry) above
Sequence of Neuronal acetylcholine receptor; alpha3/beta4 (P12392 whole entry): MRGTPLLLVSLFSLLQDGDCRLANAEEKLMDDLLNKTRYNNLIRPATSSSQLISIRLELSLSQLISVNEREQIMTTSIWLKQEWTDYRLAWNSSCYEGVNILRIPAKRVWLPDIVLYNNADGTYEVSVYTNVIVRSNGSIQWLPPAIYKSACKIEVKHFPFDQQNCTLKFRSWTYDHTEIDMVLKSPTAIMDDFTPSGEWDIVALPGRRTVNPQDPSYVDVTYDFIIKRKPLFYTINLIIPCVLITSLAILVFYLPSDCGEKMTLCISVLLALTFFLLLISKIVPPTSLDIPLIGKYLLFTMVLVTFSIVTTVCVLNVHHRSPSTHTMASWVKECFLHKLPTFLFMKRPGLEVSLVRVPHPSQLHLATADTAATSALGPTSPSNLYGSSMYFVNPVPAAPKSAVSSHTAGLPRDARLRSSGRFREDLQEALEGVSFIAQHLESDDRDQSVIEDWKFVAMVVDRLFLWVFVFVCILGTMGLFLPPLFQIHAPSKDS

[6] = target: Neuronal acetylcholine receptor; alpha2/beta2 (Rattus norvegicus, UniProt P12389+P12390); assay: In vitro binding affinity towards rat Nicotinic acetylcholine receptor alpha2-beta2 using 0.5 nM [3H]epibatidine; assay type: protein-complex assay
Sequence of Neuronal acetylcholine receptor; alpha2/beta2 (P12389 whole entry): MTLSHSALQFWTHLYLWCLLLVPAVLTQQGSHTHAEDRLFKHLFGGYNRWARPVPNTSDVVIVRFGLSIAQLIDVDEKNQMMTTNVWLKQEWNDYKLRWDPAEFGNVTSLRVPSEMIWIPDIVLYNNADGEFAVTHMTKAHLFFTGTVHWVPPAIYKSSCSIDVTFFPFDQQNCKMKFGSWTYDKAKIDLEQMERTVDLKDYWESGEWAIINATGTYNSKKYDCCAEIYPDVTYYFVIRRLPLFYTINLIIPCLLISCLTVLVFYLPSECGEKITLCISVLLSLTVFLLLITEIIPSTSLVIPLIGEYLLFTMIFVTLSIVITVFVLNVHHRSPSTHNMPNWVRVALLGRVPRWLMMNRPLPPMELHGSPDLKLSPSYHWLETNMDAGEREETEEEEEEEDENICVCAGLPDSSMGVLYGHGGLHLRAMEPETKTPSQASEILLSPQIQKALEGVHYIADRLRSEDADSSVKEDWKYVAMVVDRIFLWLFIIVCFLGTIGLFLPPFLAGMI
Sequence of Neuronal acetylcholine receptor; alpha2/beta2 (P12390 whole entry): as the sequence (P12390 whole entry) above

[7] = target: Neuronal acetylcholine receptor; alpha2/beta4 (Rattus norvegicus, UniProt P12389+P12392); assay: In vitro binding affinity towards rat Nicotinic acetylcholine receptor alpha2-beta4 using 0.5 nM [3H]epibatidine; assay type: protein-complex assay
Sequence of Neuronal acetylcholine receptor; alpha2/beta4 (P12389 whole entry): as the sequence (P12389 whole entry) above
Sequence of Neuronal acetylcholine receptor; alpha2/beta4 (P12392 whole entry): as the sequence (P12392 whole entry) above

Sequence of Neuronal acetylcholine receptor; alpha4/beta4 (P09483 whole entry): as the sequence (P09483 whole entry) above
Sequence of Neuronal acetylcholine receptor; alpha4/beta4 (P12392 whole entry): as the sequence (P12392 whole entry) above

## Cc1ccc(-c2cc(C3CC4CCC3N4)cnc2Cl)cc1 (stereo unspecified)
[1]
  pKi: 8.32
[2]
  Stimulation: 3.8%
[3]
  pKi: 10.24
[4]
  pKi: 9.77
[5]
  pKi: 6.37
[6]
  pKi: 10.36
[7]
  pKi: 8.28

## Fc1ncc(C2CC3CCC2N3)cc1-c1ccc(Cl)c(Cl)c1 (stereo unspecified)
[1]
  pKi: 8.13
[2]
  Stimulation: 2.7%
[3]
  pKi: 9.55
[4]
  pKi: 8.64
[5]
  pKi: 6.48
[6]
  pKi: 9.61
[7]
  pKi: 8.16

## Cc1cccc(-c2cc(C3CC4CCC3N4)cnc2F)c1 (stereo unspecified)
[1]
  pKi: 7.44
[2]
  Stimulation: 0.1%
[3]
  pKi: 9.05
[4]
  pKi: 8.03
[5]
  pKi: 5.62
[6]
  pKi: 8.95
[7]
  pKi: 7.50

## Fc1ncc(C2CC3CCC2N3)cc1-c1ccccc1 (stereo unspecified)
[1]
  pKi: 7.59
[2]
  Stimulation: 0.4%
[3]
  pKi: 9.13
[4]
  pKi: 8.45
[5]
  pKi: 6.02
[6]
  pKi: 9.19
[7]
  pKi: 7.78

## CN1CCC[C@H]1c1cccnc1
[2]
  Stimulation: 100%

## N#Cc1ccc(-c2cc(C3CC4CCC3N4)cnc2F)cc1 (stereo unspecified)
[1]
  pKi: 8.44
[2]
  Stimulation: 36.8%
[3]
  pKi: 10.41
[4]
  pKi: 9.45
[5]
  pKi: 6.54
[6]
  pKi: 10.18
[7]
  pKi: 8.44

## Clc1ncc(C2CC3CCC2N3)cc1-c1ccccc1 (stereo unspecified)
[1]
  pKi: 8.94
[2]
  Stimulation: 6.1%
[3]
  pKi: 10.41
[4]
  pKi: 9.91
[5]
  pKi: 7.62
[6]
  pKi: 10.43
[7]
  pKi: 9.33

## Clc1ccc(C2CC3CCC2N3)cn1 (racemic)
[2]
  Stimulation: 112%

## COc1ccc(-c2cc(C3CC4CCC3N4)cnc2Cl)cc1 (stereo unspecified)
[1]
  pKi: 8.80
[2]
  Stimulation: 3.1%
[3]
  pKi: 10.47
[4]
  pKi: 10.00
[5]
  pKi: 7.26
[6]
  pKi: 10.40
[7]
  pKi: 9.06

## Fc1ncc(C2CC3CCC2N3)cc1-c1ccc(Cl)cc1 (stereo unspecified)
[1]
  pKi: 8.40
[2]
  Stimulation: 3.2%
[3]
  pKi: 10.21
[4]
  pKi: 9.47
[5]
  pKi: 6.59
[6]
  pKi: 10.19
[7]
  pKi: 8.39

## Cc1ccc(-c2cc(C3CC4CCC3N4)cnc2F)cc1 (stereo unspecified)
[1]
  pKi: 8.91
[2]
  Stimulation: 1%
[3]
  pKi: 10.55
[4]
  pKi: 10.11
[5]
  pKi: 7.54
[6]
  pKi: 10.46
[7]
  pKi: 9.27

## Cc1cc(-c2cc(C3CC4CCC3N4)cnc2F)ccc1F (stereo unspecified)
[1]
  pKi: 7.17
[2]
  Stimulation: 0.7%
[3]
  pKi: 8.90
[4]
  pKi: 8.05
[5]
  pKi: 5.53
[6]
  pKi: 8.81
[7]
  pKi: 7.22

## Fc1ccc(-c2cc(C3CC4CCC3N4)cnc2F)cc1 (stereo unspecified)
[1]
  pKi: 8.19
[2]
  Stimulation: 3.6%
[3]
  pKi: 10.11
[4]
  pKi: 9.30
[5]
  pKi: 6.39
[6]
  pKi: 10.10
[7]
  pKi: 8.21

## CN1C2CCC1C(c1cnc(Cl)c(-c3ccccc3)c1)C2 (stereo unspecified)
[1]
  pKi: 8.80
[2]
  Stimulation: 3.9%
[3]
  pKi: 10.49
[4]
  pKi: 9.80
[5]
  pKi: 7.81
[6]
  pKi: 10.28
[7]
  pKi: 9.62
